The values that follow come from article PMC10952047 (iScience, 2024).

No end group written: not given here.

The target of this test is T1, CKR-1 (Caenorhabditis elegans, UniProt P91487).
T1 sequence (P91487 1-421): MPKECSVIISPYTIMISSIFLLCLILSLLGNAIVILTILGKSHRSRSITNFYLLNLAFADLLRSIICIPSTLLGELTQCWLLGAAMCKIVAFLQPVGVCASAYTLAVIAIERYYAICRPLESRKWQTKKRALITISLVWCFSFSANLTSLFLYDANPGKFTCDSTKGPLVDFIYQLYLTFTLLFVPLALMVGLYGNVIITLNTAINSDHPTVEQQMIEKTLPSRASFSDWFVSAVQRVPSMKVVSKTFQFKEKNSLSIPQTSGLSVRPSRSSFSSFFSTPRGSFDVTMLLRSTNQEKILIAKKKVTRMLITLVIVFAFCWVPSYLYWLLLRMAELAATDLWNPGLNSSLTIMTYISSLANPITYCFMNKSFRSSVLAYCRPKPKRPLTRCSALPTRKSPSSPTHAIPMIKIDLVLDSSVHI
It counts as cell-based, C. elegans. In short, it runs like this: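 CKR-1 cDNA cloned into pGH19, and 50 ng sense cRNA injected per oocyte. Oocytes kept 2-3 days at 18°C in ND96. TEVC at -80 mV with 3 M KCl electrodes. Perfusion switched from ND96 to high-K+ bath (96 mM KCl, pH 7.3) to read […] Ca2+-gated Cl- currents evoked by synthetic peptide. Washout in high-K+, then ND96.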

By EC50 is commonly meant the concentration giving half of the maximal effect. In turn, DYRPLQF-NH2 [NLP-12a] displayed an EC50 of 26.5 nM. The “EC50 of NLP-12a relative to NLP-18a” value (ratio of EC50 values, X. laevis oocytes expressing CKR-1) is “approximately twice that of NLP-18a”.
